14 molecules from ChEMBL document CHEMBL4813982, “Novel pyrazolo[4,3-d]pyrimidine microtubule targeting agents (MTAs): Synthesis, structure-activity relationship, in vitro and in vivo evaluation as antitumor agents” (Bioorg Med Chem Lett, 2021) can be followed below.

Activity calls are given as the source filed them. The rule behind the calls is not given here. Where only a bound is given, the exact number is not on record here.

The term IC50 denotes the concentration at which inhibition is half-maximal. A low value points to greater potency in that assay. Usually inhibition stands for the percentage by which the read-out fell short of the control. A word on the EC50: it is the concentration that produces a half-maximal response. The low end stands for greater potency, the high end for weaker potency.

For one data set, the system named is NCI/ADR-RES. As to the kind of experiment: Antiproliferative activity against human NCI/ADR-RES cells overexpressing Pgp. Format: functional, cell-based.
Data set [1] concerns the target T1, Tubulin (Homo sapiens) (UniProt P68371+Q9H4B7+P0DPH7+P68366+Q13509+Q71U36+P04350+Q3ZCM7+P07437+P68363+Q9BQE3+Q6PEY2+Q13885+Q9BVA1+Q9BUF5). As to the kind of experiment: Inhibition of [3H]colchicine binding to tubulin (unknown origin) at 5 uM relative to control. Format: protein-complex assay.
For another data set, the target named is Tubulin. As to the kind of experiment: Inhibition of tubulin assembly (unknown origin). The data set is classed as protein-complex assay, Homo sapiens.
In the next data set the test system is OVCAR-8. Briefly: Antiproliferative activity against human OVCAR-8 cells. The data set is classed as functional, cell-based.
Data set [2] deals with T1, Tubulin (Homo sapiens). Briefly: Inhibition of [3H]colchicine binding to tubulin (unknown origin) at 0.5 uM relative to control. The data set is classed as protein-complex assay.
Data set [3] is described as follows: Toxicity in athymic mouse xenografted with human MCF7 cells expressing TUBB3 assessed as effect on body weight at 10 mg/kg administered twice in a week. As to conditions: in vivo. Format: organism-based. (In xenograft studies the graft and the host belong to different species.)
Data set [4] has as its system MCF7. Briefly: Antiproliferative activity against human MCF7 cells. Format: functional, cell-based.
Data set [5] deals with MCF7. Briefly: Antitumor activity against human MCF7 cells expressing TUBB3 xenografted in athymic mouse assessed as reduction in tumor growth at 10 mg/kg administered twice in a week. The data set is classed as functional, organism-based.
The test system of data set [6] is MCF7. As to the kind of experiment: Antiproliferative activity against human MCF7 cells expressing TUBB3. Format: functional, cell-based.
For data set [7], the system named is MCF7. As to the kind of experiment: Potency index, ratio of EC50 of paclitaxel to EC50 of compound for antiproliferative activity against human MCF7 cells. Format: functional.
Data set [8] in a line: Resistance ratio of EC50 for antiproliferative activity against human MCF7 cells expressing TUBB3 to EC50 for antiproliferative activity against human MCF7 cells. The data set is classed as functional. Summed up: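 Resistance ratio: EC50 in MCF-7 cells overexpressing βIII-tubulin divided by EC50 in parental wild-type MCF-7 cells.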
Data set [9] has as its system MCF7. Briefly: Potency index, ratio of EC50 of paclitaxel to EC50 of compound for antiproliferative activity against human MCF7 cells expressing TUBB3. The data set is classed as functional.
A short description of data set [10]: Resistance ratio of IC50 for antiproliferative activity against human NCI/ADR-RES cells expressing Pgp to IC50 for antiproliferative activity against human OVCAR-8 cells. The data set is classed as functional. Summed up: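 Resistance ratio: IC50 in Pgp-overexpressing NCI/ADR-RES cells divided by IC50 in parental OVCAR-8 cells.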

With `COc1ccc(Nc2nc(Cl)nc3cnn(C)c23)cc1`, the IC50 in the data set on NCI/ADR-RES was more than 5000 nM; at Tubulin, more than 20000 nM; with OVCAR-8 it was more than 5000 nM. The same molecule returned an inhibition on Tubulin (Homo sapiens) [1] of 7.1%.
On to `COc1ccc(N(C)c2nc(C)nc3ccn(C)c23)cc1`, for which the inhibition at Tubulin (Homo sapiens) [1] is 99%; on Tubulin (Homo sapiens) [2], 79%.
With `CC(=O)O[C@H]1C(=O)[C@@]2(C)[C@H]([C@H](OC(=O)c3ccccc3)[C@]3(O)C[C@H](OC(=O)[C@H](O)[C@@H](NC(=O)c4ccccc4)c4ccccc4)C(C)=C1C3(C)C)[C@]1(OC(C)=O)CO[C@@H]1C[C@@H]2O` [PACLITAXEL], the Activity entry in [3] is reported as “Toxic”. The EC50 was 194 nM in the data set on MCF7 [4] and 2070 nM in the data set with MCF7 [6]. Besides, the TGI result with MCF7 [5] is “Active”. In the data set on OVCAR-8, this molecule came in with an IC50 of 5.3 nM.
Consider `COc1ccc(Nc2nc(C)nc3cc[nH]c23)cc1`, for which, on Tubulin (Homo sapiens) [1], the inhibition is 0%.
`COc1ccc(N(C)c2nc(C)nc3cc[nH]c23)cc1`: the inhibition at Tubulin (Homo sapiens) [1] is 60%. For the same molecule, on Tubulin, 10000 nM corresponded to half-maximal inhibition (IC50).
In the case of `COc1ccc(N(C)c2nc(Cl)nc3cnn(C)c23)cc1F`, the “Ratio EC50” value stood at 100 in the data set with MCF7 [7], 1.6 in [8] and 600 in the data set with MCF7 [9]. The IC50 stood at 7 nM in the data set on NCI/ADR-RES, 740 nM on Tubulin and 9 nM with OVCAR-8. Further, the inhibition was found to be 97% at Tubulin (Homo sapiens) [1] and 77% on Tubulin (Homo sapiens) [2]. The EC50 with MCF7 [4] came to 1.7 nM; in the data set on MCF7 [6], 2.6 nM. Also, in data set [10], the “Ratio IC50” value was 0.77.
Take `COc1ccc(N(C)c2nc(C)nc3c(Cc4ccccc4)c[nH]c23)cc1`: the half-inhibitory concentration (IC50) at Tubulin is 21000 nM.
For the molecule `CN(c1ccc(OC(F)(F)F)cc1)c1nc(Cl)nc2cnn(C)c12`, the IC50 with NCI/ADR-RES turned out to be 730 nM; on Tubulin, 2900 nM; in the data set with OVCAR-8 it was 880 nM. Besides, the inhibition at Tubulin (Homo sapiens) [1] came to 64%. The “Ratio IC50” value in [10] is reported as 0.83.
Consider `CCOc1ccc(N(C)c2nc(Cl)nc3cnn(C)c23)cc1`, for which the entries for the “Ratio EC50” value (in the data set with MCF7 [7]; in [8]; with MCF7 [9]) were 25, 1.3 and 220, respectively. The 50% inhibitory concentration (IC50) amounted to 4 nM in the data set with NCI/ADR-RES, 420 nM against Tubulin and 2 nM with OVCAR-8. The inhibition amounted to 99% at Tubulin (Homo sapiens) [1] and 88% on Tubulin (Homo sapiens) [2]. Moreover, the EC50 in the data set with MCF7 [4] came out at 7.7 nM; in the data set on MCF7 [6], 9.7 nM. In addition, the “Ratio IC50” value in data set [10] came out at 2.
Turning to `COc1ccc2c(c1)CCCN2c1nc(C)nc2c(Cc3ccccc3)c[nH]c12`, the inhibition at Tubulin (Homo sapiens) [1] amounted to 43%.
For the molecule `COc1ccc(N(C)c2nc(C)nc3c(Cc4ccccc4)cn(C)c23)cc1`, the inhibition is 92% at Tubulin (Homo sapiens) [1] and 73% on Tubulin (Homo sapiens) [2]. Further, 480 nM corresponded to half-maximal inhibition at Tubulin (IC50).
`CSc1ccc(N(C)c2nc(Cl)nc3cnn(C)c23)cc1`: the concentration for half-maximal inhibition (IC50) was found to be 17 nM with NCI/ADR-RES, 820 nM at Tubulin and 31 nM in the data set on OVCAR-8. In addition, the inhibition on Tubulin (Homo sapiens) [1] stood at 93%; on Tubulin (Homo sapiens) [2], 64%. The “Ratio IC50” value in [10] was found to be 0.54.
Take `COc1ccc2c(c1)CCCN2c1nc(Cl)nc2cnn(C)c12`: the half-maximal inhibitory concentration (IC50) with NCI/ADR-RES came out at 8 nM; on Tubulin, 420 nM; in the data set on OVCAR-8, 17 nM. Further, the inhibition at Tubulin (Homo sapiens) [1] came out at 94%; at Tubulin (Homo sapiens) [2], 68%. In addition, the “Ratio IC50” value in data set [10] stood at 0.47.
`CC(C)Oc1ccc(N(C)c2nc(Cl)nc3cnn(C)c23)cc1`: the figures for the concentration for half-maximal inhibition (IC50) in the data set with NCI/ADR-RES, at Tubulin and in the data set with OVCAR-8 were 44 nM, 1100 nM and 49 nM, respectively. This molecule also gave an inhibition on Tubulin (Homo sapiens) [1] of 85%. For the same molecule, in data set [10], the “Ratio IC50” value is given as 0.89.
